# Bioassay records: PubChem, several laboratories
# V-ATPase pHluor = regulators of yeast V-ATPase proton transport | S. cerevisiae, pHLuorin cytosolic pH fluorescence | response, % at 10 µM | 0.37% of 350,000 active | AID 504577; in the data active = response mostly above about 7.3%, no sharp cut-off; inactive = mostly below about 5.4%; note: actives read high
# TbMetRS inhib = Trypanosoma brucei MetRS inhibition; 0.4% of 360,000 active; inhibition, % at 11.9 µM; purified T. brucei MetRS, ATP depletion, Kinase-Glo luminescence;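 active = inhibition above a per-plate cutoff of the control wells' mean inhibition plus 3 SD, cut at about 5.5% in these data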;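 note: 0% = DMSO wells median and 100% = median of wells with control inhibitor compound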
#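 Test system – parasite MetRS enzyme · Reagent – substrates ATP, L-methionine and bulk Escherichia coli tRNA · Doses – 11.9 µM compound single dose, 0.9% DMSO · Times – 15 min enzyme-compound preincubation, 2 h reaction, 10 min detection, 25 °C · Signal – Kinase-Glo luminescence, ATP depletion format · Controls – DMSO-only wells as low control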
# CHOP UPR activ = activators of apoptotic arm of unfolded protein response (CHOP). activation, % at 10 µM. CHO-CHOP luciferase reporter, UPR activation, luminescence; percent of tunicamycin response over DMSO baseline. 0.34% of 330,000 active;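 active = at 10 µM dose, activation of 40% or more, normalized to positive control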;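 note: 100% = tunicamycin at 10 µg/mL and 0% = DMSO alone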
#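 Test system: CHO CHOP reporter cells. Input: 500 CHO-CHOP cells per well. Medium: F12 with 10% FBS. Technique: luciferase luminescence. Measure: percent activation relative to tunicamycin control. Dosing: 10 µM compound, 0.5% DMSO. Timing: 16-18 h cell attachment, then 6 h compound exposure, 37 °C.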
# CHOP inh = blocks CHOP induction under ER stress; inhibition, % at 10 µM; 3.8% of 220,000 active; CHO-K1 CHOP-promoter luciferase, tunicamycin-induced, 15-18 h; AID 2732;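 active = compounds that reduced the stress-induced luciferase reporter signal by more than about 70% of percent inhibition, limit read from the data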;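 note: 0% = tunicamycin plus vehicle and 100% = wells without tunicamycin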
# UPR XBP1 act = activators of adaptive arm of unfolded protein response (XBP1). CHO-XBP1 luciferase reporter, IRE1-XBP1 UPR activation, luminescence; percent of tunicamycin response, DMSO as zero. activation, % at 20 µM. 0.33% of 330,000 active. AID 463104;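 active = versus positive control, 20 µM dose yields 30% or more activation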;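 note: 100% = tunicamycin at 10 µg/mL and 0% = DMSO only wells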
#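 Material: CHO-XBP1 cells stably carrying IRE1-XBP1-driven luciferase reporter | Medium: F12 with 10% serum | Compound dosing: 20 µM single concentration, DMSO 1% | Incubation: Overnight seeding at 37 °C, 6 h compound treatment at 37 °C | Detection: Steady-Glo luminescence read | Read-out basis: % activation of reporter signal versus tunicamycin and DMSO controls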
# UPR CHOP confirm = confirmation of apoptotic unfolded protein response (CHOP) activators. shares compounds with CHOP UPR activ. 64% of 1,000 active. activation, % at 10 µM. CHO-CHOP cells, CHOP-luciferase reporter luminescence; percent of tunicamycin response, DMSO as zero. AID 463112; in the data active = activation above about 33%;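 note: 0% = DMSO wells and 100% = tunicamycin 10 µg/mL wells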
# UPR XBP1 confirm = adaptive UPR (XBP1) activation, confirmed | activation, % at 20 µM | shares compounds with UPR XBP1 act | 63% of 1,000 active | CHO-XBP1 IRE1-XBP1 luciferase reporter, luminescence;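 active = reporter signal at least 30% of the positive control's activation in two or more of four replicate wells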;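 note: plate controls were DMSO negative control for no effect and tunicamycin 10 µg/mL positive control for full effect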
# * hit, by the source's call; x = no result shown. The sample as a whole holds a higher share of hits than the screen did.
SMILES,V-ATPase pHluor,TbMetRS inhib,CHOP UPR activ,CHOP inh,UPR XBP1 act,UPR CHOP confirm,UPR XBP1 confirm
COc1ccc(COC(=O)Oc2ccc(CNC(C)=O)cc2OC)c([N+](=O)[O-])c1,-1.5,-0.3,-0.6,x,-2.9,x,x
COc1ccc(/C=c2\s/c(=C(/C#N)C(=O)NCc3ccco3)n(-c3ccccc3)c2=O)cc1,-10.4,-0.2,43.0*,27.6,38.3*,8.5,42.9*
CCOC(=O)/C=c1\s/c(=C\c2ccc3cc(OC)ccc3c2)c(=O)n1CC(=O)NCC1CCCO1 (stereo not drawn),-3.9,-0.9,85.8*,-47.5,370.9*,131.3*,580.2*
COc1ccccc1N=c1oc2c(OC)cccc2cc1C(=O)NCc1ccco1,-0.3,-0.1,76.1*,83.0*,68.6*,66.7*,17.4
CC(C)COC(=O)N1CCCC(c2cc(C(=O)Nc3ccccc3Cl)no2)C1 (stereo not drawn),x,0.1,x,x,x,x,x
COc1nc2ccccc2nc1CCC(=O)O,-2.1,-0.5,-0.5,-6.1,-2.0,x,x
O=C(O)c1ccc(N2C(=O)/C(=C/c3ccc(-c4ccc([N+](=O)[O-])cc4)o3)C=C2c2ccccc2)cc1,3.7,0.2,44.2*,12.0,57.0*,20.2,79.8*
Cc1ccc2oc(/N=C(\N)NC(=O)C3CC3)nc2c1,1.8,-0.1,-0.4,-6.8,-6.1,x,x
CCOC(=O)C1(CCCc2ccccc2)CCN(C(=O)c2cc(C)nn2CC)CC1,-1.3,-0.3,0.1,x,-3.0,x,x
Cc1ccc(O)c(-c2cc(-c3ccccc3[N+](=O)[O-])[nH]n2)c1,1.0,0.0,3.9,7.7,-0.5,x,x
CC(=O)Nc1cccc(Oc2nc(NCCN(C)C)nc3ccsc23)c1,x,-0.2,x,x,x,x,x
COC1=CC(C)C2CC3OC(=O)CC4C(C)=C(OC)C(=O)C(C2(C)C1=O)C34C (stereo not drawn),x,0.4,x,x,x,x,x
Cc1ccc(C(=O)CNc2cccc(Cl)c2)cc1,0.9,0.7,3.2,-39.3,2.3,x,x
CCN(CC)S(=O)(=O)c1ccc(N/N=C(\C)c2ccc3c(c2)OCO3)c([N+](=O)[O-])c1,4.0,-0.7,155.0*,92.5*,210.6*,62.6*,155.4*
CCOC(=O)c1nn(-c2ccc(OCC)cc2)c2nc(-c3ccco3)c(C#N)c(=O)n12,4.0,-0.2,53.3*,42.5,74.7*,28.4,51.9*
OC(c1cccc(Cl)c1)c1ncc(-c2cccc(C(F)(F)F)c2)[nH]1 (stereo not drawn),x,1.4,x,x,x,x,x
O=c1/c(=C/c2ccc(O)cc2)sc2nc3cc(Br)cnc3n12,x,x,63.1*,-23.4,78.8*,12.8,20.9
CCCCN1C(=O)C(CC(=O)NCC2CCCCC2)CC(C(=O)N2CCOCC2)=C1C (stereo not drawn),-0.4,-1.0,x,x,x,x,x
Cc1ccc(C)c(NC(=S)c2ccccn2)c1,1.6,-0.4,125.2*,-120.6,33.2*,112.0*,12.7
CCCN1C(=O)C(=O)c2cc(C)ccc21,2.3,0.0,2.4,x,15.7,x,x
COc1ccc(OCc2cc(C(=O)NC(C)c3csc(C)n3)no2)c(Cl)c1 (stereo not drawn),1.9,1.3,7.0,x,-1.6,x,x
Cc1ccc2cccc(CC(=O)NN)c2c1,3.6,-0.4,x,x,x,x,x
NC(=O)c1cc([N+](=O)[O-])ccc1N1CCN(Cc2ccccc2)CC1,1.5,-0.1,-1.5,x,-1.5,x,x
Cc1nn(-c2ccccc2)c(C)c1/C=N/NC(=O)CSc1nc2ccccc2c(=O)n1-c1ccc(Br)cc1,-0.6,-2.7,251.7*,85.2*,69.0*,59.5*,111.3*
CCOC=C1SC(=S)N(c2ccccc2OC)C1=O,0.1,0.0,x,x,x,x,x
SMILES,V-ATPase pHluor,TbMetRS inhib,CHOP UPR activ,CHOP inh,UPR XBP1 act,UPR CHOP confirm,UPR XBP1 confirm
NNC(=O)CCc1ccc(S(=O)(=O)N2CCOCC2)cc1,5.9,0.3,-0.3,29.0,-1.1,x,x
Cc1ccc2nc(-c3ccc(NC(=S)NC4CC(C)(C)NC(C)(C)C4)cc3)sc2c1,1.4,-0.6,60.3*,59.4,48.8*,62.6*,60.8*
O=C(O)c1ccc(N/N=C/c2ccc(-c3ccccc3)cc2)cc1,-2.7,-0.6,x,-12.0,x,x,x
COc1cccc(-n2c(SCC(=O)N3CCc4ccccc43)nnc2-c2c[nH]c3ccccc23)c1,-6.0,0.1,102.2*,90.4*,336.3*,43.0*,229.4*
CCOc1cc(/C=C2/NC(=S)NC2=O)ccc1OCc1ccc([N+](=O)[O-])cc1,1.4,-1.5,165.0*,29.8,126.9*,25.6,39.4*
CCOC(=O)c1oc2ccccc2c1COC(=O)C(C)NC(=O)c1ccco1 (stereo not drawn),-2.9,0.7,-0.2,x,-3.0,x,x
COc1ccc(CC(=O)Nc2ccc(-c3noc(-c4ccc(Cl)cc4)n3)cc2)cc1,-4.3,0.0,79.0*,-22.2,76.3*,12.8,22.3
COc1cc(NC(=O)c2ccc(C)cc2C)ccc1NC(=O)c1cc2ccccc2o1,-6.6,-0.9,56.2*,x,148.0*,15.1,71.8*
CCCC(=O)NCc1nc2ccccc2n1CC(=O)c1ccccc1,-4.6,-0.5,-1.7,x,-5.6,x,x
CCC(C)C(NC(=O)c1ccccc1NC(=O)c1ccc(OC)cc1)C(=O)NCCCn1ccnc1 (stereo not drawn),2.4,-0.7,-0.3,x,-2.5,x,x
COc1ccc(N=c2oc3c(OC)cccc3cc2C(=O)NCc2ccco2)cc1OC,-0.4,-0.1,75.5*,-32.8,44.5*,45.3*,16.8
CC(=O)O[C@@H](Cc1ccc(O)cc1)C(=O)CC(C)C,x,-0.3,x,x,x,x,x
COC(=O)c1ccc(COc2ccccc2/C=C(\C#N)C(=O)Nc2c(C)cccc2C)cc1,0.7,-0.2,127.8*,-75.9,65.3*,85.3*,65.0*
Cc1cc(C)c2c(c1)/C(=c1/sc3n(c1=O)CN(c1ccccc1)CN=3)C(=O)N2,4.2,-0.3,102.0*,81.1*,189.7*,83.0*,168.5*
COc1c(Br)cc(Br)cc1/C=N/NC(=O)c1ccncc1,-0.6,-0.2,0.1,22.9,-2.1,x,x
Cc1ccc(-c2nc(N/N=C/c3cccc([N+](=O)[O-])c3)c3ccccc3n2)cc1,-0.3,0.0,164.6*,80.7*,193.9*,89.4*,223.3*
COc1cc(C(=O)Nc2ccc(S(=O)(=O)N3CCCCC3)cc2)ccc1OCC(=O)N1CCOCC1,2.9,0.1,x,x,x,x,x
CC1=C(CC/C(C)=N/NC(N)=S)C(C)(C)CCC1,0.4,-0.2,150.7*,29.4,57.6*,47.5*,54.7*
